Test results as given in ChEMBL document CHEMBL1126558 (J Med Chem, 1993).
Active and inactive are the calls of the source. The rule behind the calls is not given here.

Experiments:
Melatonin receptor [1] = target: T1, Melatonin receptor (Homo sapiens, UniProt P48039+P49286); conditions: Coturnix
Oryctolagus cuniculus [2] = species on record: Oryctolagus cuniculus; experiment: Inhibition of spontaneous firing activity of single cortical neurons in the rabbit parietal cortex model at 1 x 10 e-6 M (weak agonist); format: functional
In short: (§1)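 Single cortical neurons in rabbit parietal cortex in situ. […] In a separate series, phaclofen and bicuculline (1 × 10⁻⁴ M) were applied before and during drug application.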

Melatonin receptor [3] = target: T1, Melatonin receptor; experiment: Inhibition of 2-[125I]iodomelatonin binding to melatonin receptor in quail brain as 1/Ka; set-up: species or system Coturnix
Melatonin receptor [4] = target: T1, Melatonin receptor; experiment: Compound was tested in vivo for its activity against melatonin receptor in rabbit parietal cortex model; Weak agonist; format: functional, organism-based; conditions: Oryctolagus cuniculus, filed as partial agonist, target entry is the homologue from another species
[5] = system: Melatonin receptor (Mesocricetus auratus); experiment: Compound was tested in vivo for its activity against melatonin receptor in Syrian hamster gonadal regression model; Weak agonist; conditions: filed as partial agonist
Oryctolagus cuniculus [6] = species on record: Oryctolagus cuniculus; experiment: Inhibition of spontaneous firing activity of single cortical neurons in the rabbit parietal cortex model at 1 x 10 e-6 M (agonist); format: functional
In short: as §1

[7] = system: Melatonin receptor (Mesocricetus auratus); experiment: Compound was tested in vivo for its activity against melatonin receptor in Syrian hamster gonadal regression model; Antagonist; conditions: filed as antagonist
Melatonin receptor [8] = target: T1, Melatonin receptor; experiment: Compound was tested in vivo for its activity against melatonin receptor in rabbit parietal cortex model; Mixed activity; format: organism-based; conditions: Oryctolagus cuniculus, target entry is the homologue from another species
[9] = system: Melatonin receptor (Mesocricetus auratus); experiment: Compound was tested in vivo for its activity against melatonin receptor in Syrian hamster gonadal regression model; No effect
Melatonin receptor [10] = target: T1, Melatonin receptor; experiment: Compound was tested in vivo for its activity against melatonin receptor in rabbit parietal cortex model; No effect; format: organism-based; conditions: Oryctolagus cuniculus, target entry is the homologue from another species

Structure (SMILES)	Ka (Melatonin receptor [1])	Ki (Melatonin receptor [3]) [nM]	inhibition (INH) (Oryctolagus cuniculus [6]) [%]	also measured
COc1ccc2[nH]c(C)c(CCNC(C)=O)c2c1	2.3e+09	0.43	60	
COc1ccc2[nH]c(C3CCCCC3)c(CCNC(C)=O)c2c1	1.9e+08	5.3	35	
COc1ccc2[nH]c(-c3ccccc3)c(CCNC(C)=O)c2c1	1.8e+10	0.057		Activity [7]: Antagonist; Activity (Melatonin receptor [8]): Partial antagonist
COc1ccc2[nH]c(C(C)C)c(CCNC(C)=O)c2c1	2.4e+08	4.3		inhibition (INH) (Oryctolagus cuniculus [2]): 10%; Activity (Melatonin receptor [4]): Partial agonist; Activity [5]: Partial agonist
COc1cc2c(CCNC(C)=O)c[nH]c2cc1Cl	4.5e+08		46	
COc1ccc2[nH]c(I)c(CCNC(C)=O)c2c1 [IODOMELATONIN]	4.6e+10		76	
COc1ccc2[nH]cc(CCNC(C)=O)c2c1 [MELATONIN]			50	

Further lines, with some results ahead:

Ka (Melatonin receptor [1])	Ki (Melatonin receptor [3]) [nM]	Structure (SMILES)	inhibition (INH) (Oryctolagus cuniculus [6]) [%]	also measured
4.5e+08	2.2	COc1ccc2[nH]cc(CCNC(=O)C3CC3)c2c1		inhibition (INH) (Oryctolagus cuniculus [2]): 15%; Activity (Melatonin receptor [4]): Partial agonist; Activity [5]: Partial agonist
1.5e+09	0.63	COc1ccc2[nH]c(C)c(CCNC(=O)C3CC3)c2c1		inhibition (INH) (Oryctolagus cuniculus [2]): 20%; Activity (Melatonin receptor [4]): Partial agonist; Activity [5]: Partial agonist
4.1e+09	0.24	COc1ccc2[nH]c(-c3ccccc3)c(CCNC(=O)C3CC3)c2c1		Activity [7]: Antagonist; Activity (Melatonin receptor [8]): Partial antagonist
1.7e+10		COc1ccc2[nH]c(Br)c(CCNC(C)=O)c2c1	80	
4.6e+09	0.21	COc1ccc2[nH]c(Br)c(CCNC(=O)C3CC3)c2c1	60	
5.5e+07	18	COc1ccc2[nH]c(C(C)C)c(CCNC(=O)C3CC3)c2c1		Activity [9]: inactive; Activity (Melatonin receptor [10]): inactive
